Source: PubChem BioAssay
proKLK7 act – activates the human kallikrein-7 zymogen; hit rate 0.9% among 370,000; activation, % at 7 µM; purified proKLK7, EDANS-DABCYL substrate fluorescence; 100% is mature enzyme control, 0% vehicle; P49862;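 active = activation above the mean of all tested compounds plus 3 SD, computed per campaign excluding outliers beyond control limits, cut at about 13% in these data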
Runt-SMMHC FRET – inhibitors of human RUNX1 Runt domain binding to CBFb-SMMHC | Q01196+Q13951 | Cerulean-Runt/Venus-CBFb-SMMHC FRET ratio 530/480, 1 h | inhibition, % at 20 µM | hit rate 0.74% among 220,000 | AID 1434;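 active = mean inhibition across duplicate retests at 20 µM reaching about 50%, limit read from the data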;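 note: inhibitors lower the FRET ratio by blocking Runt binding to CBFb-SMMHC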
Runt-CBFb FRET – inhibitors of human RUNX1 Runt domain binding to CBFb; AID 1496; Cerulean-Runt/Venus-CBFb FRET ratio 530/480, 1 h; inhibition, % at 20 µM; hit rate 0.46% among 220,000;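 active = inhibition over about 50% at 20 µM in the single-dose screen, limit read from the data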
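test system = Cerulean-Runt domain fusion protein, energy donor | probe or stimulus = Venus-CBFb binding partner, 100 nM | incubation = two 1 h room-temperature incubations shielded from light | detection = fluorescence energy transfer, 422 nm excitation, 530/480 nm emission | measure = loss of energy transfer signal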
AI-2 QS mod – Vibrio harveyi AI-2 quorum sensing modulation. Vibrio harveyi JMH597 AI-2 luminescence/OD600 ratio, 9 h; hits give low values; strain lacks LuxN and CqsS sensors; 0 = neutral-control median. activity change, % at 7.5 µM. hit rate 0.4% among 300,000; in the data active = activity change below about -75%, passing the limit was not always enough; inconclusive = no clear call, values can overlap the other calls;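 note: luminescence divided by OD600 gain over 9 h not by final OD600 alone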
RanGTP-Imp inh – inhibitors of RanGTP-importin-beta interaction, primary screen, biochemical, FRET, CFP-Ran, YFP-importin-beta, homogeneous. cell-free CFP-Ran/YFP-importin-beta FRET ratio. inhibition, % (no concentration beside the values). hit rate 1.1% among 300,000. AID 2216;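 active = more than half of the replicate wells show a fall in the fluorescence ratio signal beyond about 16%, limit read from the data, passing the limit was not always enough; inconclusive = exactly half of the replicate wells pass the set limit; inactive = fewer than half of replicates pass the limit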
Wee1 degr inh – inhibitors of human Wee1 degradation; reporter increase, % at 5 µM; HeLa Luc-Wee1K328M stability, luciferase luminescence; 100% = proteasome inhibitor MG132 effect; AID 1321; hit rate 1.2% among 220,000; P30291;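 active = activation above the mean of all tested compounds plus 3 SD, set per screening run, cut at about 8.8% in these data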;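 note: cells exposed to compound for 20 h before luminescence read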
Target sequence (P30291 whole entry K328M): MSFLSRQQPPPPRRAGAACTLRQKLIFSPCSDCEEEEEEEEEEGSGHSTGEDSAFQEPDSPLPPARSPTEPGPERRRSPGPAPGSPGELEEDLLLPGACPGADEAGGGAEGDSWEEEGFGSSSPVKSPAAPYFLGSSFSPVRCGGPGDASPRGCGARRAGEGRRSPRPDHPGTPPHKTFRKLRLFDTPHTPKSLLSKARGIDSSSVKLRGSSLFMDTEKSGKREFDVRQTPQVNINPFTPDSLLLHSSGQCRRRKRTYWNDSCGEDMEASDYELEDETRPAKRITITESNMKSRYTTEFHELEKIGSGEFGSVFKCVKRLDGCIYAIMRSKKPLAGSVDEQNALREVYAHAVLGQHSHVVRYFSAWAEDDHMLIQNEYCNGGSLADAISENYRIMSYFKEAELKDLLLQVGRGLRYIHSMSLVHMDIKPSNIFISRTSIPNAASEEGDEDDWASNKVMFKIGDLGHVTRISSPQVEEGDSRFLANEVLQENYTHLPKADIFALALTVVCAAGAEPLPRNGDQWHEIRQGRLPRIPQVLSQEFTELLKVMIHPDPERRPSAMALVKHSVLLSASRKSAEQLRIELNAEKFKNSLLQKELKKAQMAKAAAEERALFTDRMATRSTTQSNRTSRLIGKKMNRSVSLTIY
YIC FRET counter – counter-screen: alters YIC FRET probe signal; shares compounds with RanGTP-Imp inh; hit rate 40% among 1,000; IC50, µM; Purified YIC probe, intramolecular FRET ratio YFP/CFP;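 active = fitted half-maximal inhibitory concentration no more than tenfold above the top dose tested; inconclusive = flat fit with 30 to 70% activity, or poor fit; inactive = half-maximal concentration beyond tenfold above the top dose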
KLK7 act conf – proKLK7 activation, confirmation. shares compounds with proKLK7 act. activation, % at 7 µM. purified proKLK7, EDANS-DABCYL substrate fluorescence; scaled: vehicle 0, mature enzyme 100. AID 686949. hit rate 68% among 3,200;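 active = activation, as change over the incubation, above the mean of all tested compounds plus 3 SD, cut at about 13% in these data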
EDANS-DABCYL int – counter-screen for kallikrein-7 activators: EDANS-DABCYL optical interference; shares compounds with proKLK7 act; EDANS-DABCYL substrate fluorescence interference, no enzyme, 4 h; solvent 0%, active enzyme control 100%; activation, % at 7 µM; hit rate 80% among 3,200; AID 686952;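 active = activation above the all-compound mean plus 3 SD, ignoring values outside control-based bounds, cut at about 4.8% in these data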;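 note: value is the 4 h activation minus the activation read at time zero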
EDANS interf – optically interferes with EDANS-DABCYL fluorescence, kallikrein-7 activator counter-screen; EDANS-DABCYL peptide fluorescence interference, no enzyme; shares compounds with proKLK7 act; hit rate 20% among 250; AID 720493; EC50, µM;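 active = compounds that raise the fluorescence signal in this interference counterscreen, with EC50 at or below 10 µM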;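 note: intact quenched peptide substrate alone read at 355 nm excitation and 520 nm emission; signal is fluorescence gain from T0 to T4 after four hours at room temperature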
Hits are given with their value; – = inactive; ? = inconclusive; · = no result given. Shown are actives, neighbours in structure and some others; about 2.9% of the full set was active somewhere.

SMILES	proKLK7 act	Runt-SMMHC FRET	Runt-CBFb FRET	AI-2 QS mod	RanGTP-Imp inh	Wee1 degr inh	YIC FRET counter	KLK7 act conf	EDANS-DABCYL int	others
Nc1ncnc2c(C3OC(CO)C(O)C3O)c[nH]c12 (configuration not stated)	–	·	·	·	·	·	·	·	·
N=c1c(S(=O)(=O)c2ccc(Br)cc2)cc2c(=O)n3ccccc3nc2n1Cc1ccco1	–	·	·	–	–	·	·	·	·
COC(=O)C1=CN(CC2CCCO2)C=C(C(=O)OC)C1c1cccc(O)c1 (configuration not stated)	63	87	76	–	28	–	20	65	61
Cc1ccc(Nc2nc3ccccc3s2)c(C)c1	–	–	–	–	–	–	·	·	·
Cc1nc(NCCCN2CCOCC2)c2cnn(-c3ccccc3)c2n1	–	·	·	·	·	·	·	·	·
COCCNC(=O)/C(C#N)=C/c1c(N2CCN(c3ccc(OC)cc3)CC2)nc2c(C)cccn2c1=O	15	·	·	–	19	·	46	14	11	EDANS interf=–
COCCN1C=C(C(=O)OC)C(c2ccc(Cl)cc2)C(C(=O)OC)=C1	31	105	94	–	41	–	13	–	–
Cc1ccc2nc(NCC(=O)O)nc(-c3ccccc3)c2c1	14	–	–	–	22	–	48	28	15	EDANS interf=–
Cc1cccc(Nc2c(F)c(F)c(F)c(F)c2C(=O)O)c1	–	–	–	–	?	–	·	·	·
COC(=O)C1=CN(Cc2ccc(OC)c(OC)c2)C=C(C(=O)OC)C1c1cccc(O)c1	17	·	·	·	19	·	17	–	–
O=C(CC(C(=O)NCc1ccccc1)c1nc2ccccc2c(=O)[nH]1)NCc1ccccc1 (configuration not stated)	–	–	–	–	–	–	·	·	·
Cc1c(CC(=O)NCC(=O)N[C@H](Cc2ccccc2)C(=O)O)c(=O)oc2cc(O)ccc12	72	·	·	–	16	·	46	64	73
COc1ccc(CNCc2c(O)c(Cl)cc3c(C)c(C)c(=O)oc23)c(OC)c1	32	·	·	–	18	·	7	74	78
Cc1cccc(-c2nnc(-c3ccc(N)cc3)o2)c1	–	–	–	–	–	–	·	·	·
Cc1ccc(S(=O)(=O)NC(C(=O)Oc2ccc3ccc(=O)oc3c2)c2ccccc2)cc1 (configuration not stated)	63	160	85	–	20	–	28	329	377
Cc1cccn2c(=O)c(/C=C(\C#N)C(N)=O)c(Oc3ccccc3)nc12	15	119	–	–	25	–	1.6	–	–
CC(=O)OCC(=O)N1CCN(C(=O)C(=O)c2cccc(C(F)(F)F)c2)CC1	–	·	·	·	·	·	·	·	·
COc1ccc(/C=C(\C)C(=O)c2c(C)cc(C)[nH]c2=O)cc1	–	·	·	–	–	·	·	·	·
CCCc1cc(=O)oc2c(CN3CCN(C)CC3)c(O)c(Cl)cc12	60	101	123	–	50	·	31	71	76
Cc1c(C)c2ccc(OCC(=O)N[C@@H](Cc3ccccc3)C(=O)O)cc2oc1=O	–	·	·	–	–	·	·	·	·
O=C(c1cc2c(=O)n3ccccc3nc2s1)N1CCN(Cc2ccccc2)CC1	25	·	·	–	21	·	–	–	–
CN(C)/C=N/c1nc2nccc(-c3cccs3)n2n1	85	–	–	–	17	–	14	67	79
Cc1ccc(C)c(NC(=O)NNS(=O)(=O)c2ccc(C)c(C)c2)c1	–	·	·	–	–	·	·	·	·
O=C(Nc1cccc(Cl)c1)N1CCC(CO)(CCOc2ccccc2)CC1	–	–	–	–	–	–	·	·	·
CCc1cc(=O)oc2c(CNCc3ccc(OC)cc3OC)c(O)c(Cl)cc12	44	·	·	–	34	·	32	70	67
SMILES	proKLK7 act	Runt-SMMHC FRET	Runt-CBFb FRET	AI-2 QS mod	RanGTP-Imp inh	Wee1 degr inh	YIC FRET counter	KLK7 act conf	EDANS-DABCYL int	others
COC(=O)[C@]12C[C@H](CC(=O)NCCCN3CCCC3=O)C(=O)N(Cc3ccc4c(c3)OCO4)C1=C[C@H](C(C)(C)C)O[C@@H]2C	–	·	·	·	·	·	·	·	·
Cc1cc(C)c(S(=O)(=O)N(C)CC(=O)N2CCCC2)c(C)c1	–	·	·	·	·	·	·	·	·
Cc1c(CC(=O)N2CCN(C(=O)C3COc4ccccc4O3)CC2)c(=O)oc2cc(O)c(Cl)cc12 (configuration not stated)	89	·	·	–	44	·	2.9	64	64
Cc1cc(C)c2c(n1)nn1c(NCCCN(C)C)cc(C)nc21	72	64	–	–	30	–	27	46	48
CN(C)c1oc(-c2cccs2)nc1C#N	39	–	–	–	24	–	–	65	82
Cn1cccc1CC(=O)NNC(=S)Nc1ccc(Cl)cc1	–	–	–	–	–	–	·	·	·
CCOc1ccc(C2C(C(=O)OC)=CN(CCOC)C=C2C(=O)OC)cc1	26	107	102	–	21	–	15	–	–
CN(CC(=O)Nc1ccccc1C(F)(F)F)C(=O)COc1cccnc1[N+](=O)[O-]	–	–	–	–	–	–	·	·	·
COc1ccccc1NS(=O)(=O)c1cccc(C(=O)N/N=C/c2c(CO)cnc(C)c2O)c1	–	·	·	·	·	·	·	·	·
CCCCc1cc(=O)oc2c(CN3CCCC3)c(O)c(Cl)cc12	63	135	96	–	26	–	28	71	82
Cn1c(Cc2ccc3c(c2)OCO3)nnc1SCC(=O)NC1CCCC1	–	–	–	–	–	–	·	·	·
c1ccc(Nc2nc3ccccc3n3nnnc23)cc1	20	–	–	–	36	–	24	–	46
N=c1c(S(=O)(=O)c2ccccc2)cc2c(=O)n3ccccc3nc2n1C1CCCCC1	–	·	·	·	·	·	·	·	·
CCN(CC)c1ccc(C=Nc2cccc(S(=O)(=O)N3CCOCC3)c2)c(O)c1	–	·	·	·	·	·	·	·	·
